The text below walks through data of ChEMBL document CHEMBL4270576, “Discovery of a benzenesulfonamide-based dual inhibitor of microsomal prostaglandin E2 synthase-1 and 5-lipoxygenase that favorably modulates lipid mediator biosynthesis in inflammation” (Eur J Med Chem, 2018).

Assay [1] concerns the target T1, Prostaglandin E synthase (Homo sapiens, UniProt O14684).
T1 sequence (O14684 whole entry): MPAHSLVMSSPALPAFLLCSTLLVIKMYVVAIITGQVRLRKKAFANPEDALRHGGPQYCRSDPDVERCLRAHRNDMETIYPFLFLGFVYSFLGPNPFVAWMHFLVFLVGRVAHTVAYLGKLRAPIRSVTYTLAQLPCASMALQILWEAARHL
As to the kind of experiment: Inhibition of mPGES-1 isolated from microsomes of interleukin-1 beta-stimulated human A549 cells using PGH2 as substrate preincubated for 15 mins followed by substrate addition measured after 1 min by RP-HPLC analysis. The essentials: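 Microsomes from A549 cells treated with IL-1β (1 ng/ml, 72 h), diluted in 0.1 M potassium phosphate pH 7.4 with 2.5 mM glutathione. Pre-incubated 15 min with compound or DMSO, then 20 µM PGH2 (final) for 1 min at 4 °C. IC50 from 4-5 concentrations.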

The target in assay [2] is T2, Polyunsaturated fatty acid 5-lipoxygenase (Homo sapiens, UniProt P09917).
T2 sequence (P09917 whole entry): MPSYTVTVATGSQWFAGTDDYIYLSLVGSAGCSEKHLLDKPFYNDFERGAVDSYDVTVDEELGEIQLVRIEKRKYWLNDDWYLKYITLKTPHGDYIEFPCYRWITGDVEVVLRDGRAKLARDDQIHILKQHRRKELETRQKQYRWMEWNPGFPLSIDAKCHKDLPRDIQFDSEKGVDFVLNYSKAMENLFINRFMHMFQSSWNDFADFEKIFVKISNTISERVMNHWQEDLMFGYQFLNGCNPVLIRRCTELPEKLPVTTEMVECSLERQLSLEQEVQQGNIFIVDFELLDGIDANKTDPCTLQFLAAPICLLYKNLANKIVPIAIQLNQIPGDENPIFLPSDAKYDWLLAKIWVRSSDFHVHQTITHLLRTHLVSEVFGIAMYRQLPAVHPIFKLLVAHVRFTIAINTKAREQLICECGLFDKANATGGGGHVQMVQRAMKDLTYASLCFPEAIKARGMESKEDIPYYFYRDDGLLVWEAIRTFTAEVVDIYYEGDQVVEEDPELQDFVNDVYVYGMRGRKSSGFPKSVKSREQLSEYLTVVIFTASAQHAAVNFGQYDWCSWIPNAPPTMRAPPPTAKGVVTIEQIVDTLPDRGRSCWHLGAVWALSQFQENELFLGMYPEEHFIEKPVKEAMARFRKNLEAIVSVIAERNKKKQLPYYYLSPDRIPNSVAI
As to the kind of experiment: Inhibition of recombinant human 5-LO expressed in Escherichia coli BL21 (DE3) using arachidonic acid as substrate preincubated for 10 mins followed by CaCl2 and substrate addition measured after 10 mins by RP-HPLC analysis. The essentials: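 Human recombinant 5-LO from E. coli BL21(DE3), ATP-agarose semi-purified (0.5 µg/ml), pre-incubated with compound or 0.1% DMSO at 4 °C. It was pre-warmed 30 s at 37 °C, then started with 2 mM CaCl2 plus 20 µM AA. Stopped after 10 min with ice-cold methanol; products by RP-HPLC. Residual activity at 10 µM; IC50 from 4-5 concentrations; n=3-4.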

For assay [3], the target named is T2, Polyunsaturated fatty acid 5-lipoxygenase. The experiment in a line: Inhibition of 5-LO in human neutrophils using arachidonic acid as substrate assessed as reduction in 5-LO product formation preincubated for 15 mins followed by substrate addition measured after 10 mins in presence of Ca2+ ionophore A23187 by HPLC analysis. An outline of the steps:
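Human neutrophils (5 × 10^6 in 1 ml PBS with 1 mg/ml glucose) pre-incubated 15 min at 37 °C with compound or 0.1% DMSO, then activated with 1 mM CaCl2 and 2.5 µM A23187, with or without 20 µM AA; 5-LO products measured after 10 min. Residual activity at 10 µM; IC50 by nonlinear regression from 4-5 concentrations; mean ± SEM, n=3-4.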

Assay [4] relates to Mus musculus. As to the kind of experiment: Antiinflammatory activity in CD-1 mouse assessed as reduction in zymosan-induced LTC4 formation in peritoneal cavity at 10 mg/kg, ip preincubated for 30 mins followed by zymosan addition measured after 30 mins by ELISA. It is filed as functional, organism-based. The essentials: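 CD-1 male mice (6-8 weeks), n=6 per group, given 10 mg/kg i.p. in 2% DMSO/saline vehicle 30 min before i.p. zymosan (500 µL of 2 mg/mL suspension). Peritoneal cavity washed with 3 ml PBS 30 min after zymosan; LTC4 measured in exudate. One-way ANOVA with Bonferroni test.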
(ELISA stands for enzyme-linked immunosorbent assay.)

Assay [5] deals with Mus musculus. As to the kind of experiment: Antiinflammatory activity in zymosan induced CD-1 mouse model of inflammation assessed as reduction in LTB4 levels in air pouch at 10 mg/kg, ip preincubated for 30 mins followed by zymosan challenge and measured after 4 hrs by ELISA. It counts as functional, organism-based. The essentials:
(§1)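 Air pouch formed by s.c. injection of 2.5 mL sterile air in CD-1 mice; on day 6, 10 mg/kg i.p. (2% DMSO/saline) given 30 min before 1 ml 1% w/v zymosan into the pouch. After 4 h, exudate collected with 1 ml saline and centrifuged; leukocytes counted in Burker chamber; LTB4 in supernatant by ELISA (ng/mL). n=6 mice per group.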

In assay [6] the test system is Mus musculus. The experiment in a line: Antiinflammatory activity in zymosan induced CD-1 mouse model of inflammation assessed as reduction in leukocyte recruitment in air pouch at 10 mg/kg, ip preincubated for 30 mins followed by zymosan challenge and measured after 4 hrs by trypan blue staining-based burker's chamber method. It is filed as functional, organism-based. The essentials: as §1

Calls of active or inactive are those of the source. No cut-off for these calls is given here.

In the case of `O=C(O)c1ccc(N(Cc2cccc(Oc3ccccc3)c2)S(=O)(=O)c2ccc(-c3ccccc3)cc2)cc1`, the values for the 50% inhibitory concentration (IC50) in assay [1], in assay [2] and in assay [3] were 3800 nM, 7200 nM and 300 nM, respectively.

For the molecule `O=C(O)c1ccc(N(Cc2ccc3ccccc3c2)S(=O)(=O)c2ccc(-c3ccccc3)cc2)cc1`, the IC50 (in general, the concentration that inhibits the measured activity by half) in assay [1] came out at 300 nM; in assay [2], 6400 nM; in assay [3], 1100 nM.

Consider `CC(C)(C)c1ccc(CN(c2ccc(C(=O)O)cc2)S(=O)(=O)c2ccc(-c3ccccc3)cc2)cc1`, for which the IC50 in assay [1] stood at 1200 nM; in assay [2], 5600 nM; in assay [3] it was 300 nM.

Regarding `O=C(O)c1ccc(N(Cc2ccc(OCc3ccccc3)cc2)S(=O)(=O)c2ccc(-c3ccccc3)cc2)cc1`, the IC50 in assay [1] is 6500 nM; in assay [2], 6600 nM; in assay [3], 500 nM.

In the case of `O=C(O)c1ccc(N(Cc2cccc(Oc3ccccc3)c2)S(=O)(=O)c2ccc(Oc3ccccc3)cc2)cc1`, the IC50 is 800 nM in assay [1], 6000 nM in assay [2] and 1000 nM in assay [3].

As to `CC(C)(C)C#Cc1ccc(S(=O)(=O)N(Cc2ccc(C(C)(C)C)cc2)c2ccc(C(=O)O)cc2)cc1`, the figures for the IC50 in assay [1], in assay [2] and in assay [3] were 2700 nM, 2300 nM and 900 nM, respectively.

For the molecule `CCCCCCCCN(c1ccc(C(=O)O)cc1)S(=O)(=O)c1ccc(-c2ccccc2)cc1`, the results for the IC50 in assay [1], in assay [2] and in assay [3] were 5000 nM, 5200 nM and 500 nM, respectively.

For `CC(c1cc2ccccc2s1)N(O)C(N)=O` (stereo unspecified) [ZILEUTON], the IC50 in assay [1] is 2400 nM. Also, the result in assay [4], in assay [5] and in assay [6] was Active.

On to `O=C(O)Cc1ccc(N(Cc2ccc3ccccc3c2)S(=O)(=O)c2ccc(-c3ccccc3)cc2)cc1`, for which the half-maximal inhibitory concentration (IC50) in assay [1] was 1100 nM; in assay [2], 8700 nM; in assay [3], 3400 nM.

Turning to `O=C(O)CCc1ccc(N(Cc2ccc3ccccc3c2)S(=O)(=O)c2ccc(-c3ccccc3)cc2)cc1`, the values for the half-inhibitory concentration (IC50) in assay [1], in assay [2] and in assay [3] were 700 nM, 5500 nM and 1800 nM, respectively.
